Shown are actives, neighbours in structure and some others; about 2.5% of the full set was active somewhere.
ABHD5 PLIN5 PPI = ABHD5-PLIN5 interaction inhibitors, primary screen, cell lysate, split luciferase complementation, luminescence | inhibition, % at 4 µM | Perilipin-5 (Homo sapiens) + 1-acylglycerol-3-phosphate O-acyltransferase ABHD5 (Homo … | AID 602281, 2012 | Split G. princeps luciferase complementation, 4 h | actives 0.78% (n = 360,000);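 active = inhibition above the mean inhibition across every tested compound plus 3 SD, cut at about 22% in these data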;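 also: 0% = DMSO only wells and the 100% control is not disclosed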
B2AR ag = beta2AR agonists driving receptor internalization, primary screen, cell-based, FAP fluorogen, flow cytometry; Am2.2-beta2AR cells; Beta-2 adrenergic receptor (Homo sapiens), P07550; response, % (test concentration not listed); AID 504454, 2011; actives 0.43% (n = 340,000);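 active = response above a set limit, near 3 SD of response in nonfluorescent compounds, cut at about 42% in these data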
MBD2 DNA inh = inhibitors of MBD2 binding to methylated DNA, primary screen, biochemical, TR-FRET, DNA-binding domain, human; MBD2 binding to methylated oligonucleotide; inhibition, % at 4.4 µM; actives 0.31% (n = 370,000); AID 686964, 2013; in the data active = inhibition above about 13%
UHRF1 binding = UHRF1 methylated DNA binding inhibitors, primary screen, counter-screen for MBD2 inhibitor project, biochemical, TR-FRET, human UHRF1, single concentration; E3 ubiquitin-protein ligase UHRF1 (Homo sapiens), Q96T88; UHRF1 binding to methylated oligo; inhibition, % at 4.4 µM; actives 0.75% (n = 370,000); in the data active = inhibition above about 21%;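 also: UHRF1 SRA domain binding a hemimethylated CpG hairpin DNA probe; 0% = median of test compound wells and 100% = reference inhibitor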
Target sequence (Q96T88 whole entry, looked up, the tested form may be a part): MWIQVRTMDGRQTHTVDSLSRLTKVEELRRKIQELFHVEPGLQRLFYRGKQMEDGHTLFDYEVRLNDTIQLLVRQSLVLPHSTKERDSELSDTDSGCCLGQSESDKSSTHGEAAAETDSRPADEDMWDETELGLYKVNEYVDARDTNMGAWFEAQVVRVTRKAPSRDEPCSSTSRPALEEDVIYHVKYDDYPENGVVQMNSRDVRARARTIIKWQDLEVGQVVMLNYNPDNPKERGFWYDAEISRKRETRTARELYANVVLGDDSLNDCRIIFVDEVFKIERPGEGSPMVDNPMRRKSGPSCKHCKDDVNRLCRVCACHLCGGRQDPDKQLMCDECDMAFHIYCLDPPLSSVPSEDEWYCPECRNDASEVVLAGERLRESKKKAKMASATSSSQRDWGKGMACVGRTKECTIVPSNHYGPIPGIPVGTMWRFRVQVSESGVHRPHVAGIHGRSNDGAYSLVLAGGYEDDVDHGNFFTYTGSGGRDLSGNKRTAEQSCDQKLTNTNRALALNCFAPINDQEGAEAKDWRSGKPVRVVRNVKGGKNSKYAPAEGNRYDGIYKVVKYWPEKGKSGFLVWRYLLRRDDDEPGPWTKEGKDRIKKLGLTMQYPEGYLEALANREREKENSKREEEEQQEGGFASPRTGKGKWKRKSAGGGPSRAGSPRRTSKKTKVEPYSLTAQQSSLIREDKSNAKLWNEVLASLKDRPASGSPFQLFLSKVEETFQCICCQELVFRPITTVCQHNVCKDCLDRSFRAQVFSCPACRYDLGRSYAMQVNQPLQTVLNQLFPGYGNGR
Rin1 Abl inh = inhibitors of Rin1-Abl protein binding, primary screen, biochemical, TR-FRET; Tyrosine-protein kinase ABL1 (Homo sapiens) + Ras and Rab interactor 1 (Homo sapiens), …; actives 0.4% (n = 360,000); inhibition, % at 7.35 µM; AID 588664, 2011; in the data active = inhibition above about 5%, passing the limit was not always enough
Arr AP2 block = inhibitors of beta-arrestin/AP2 binding, primary screen, biochemical, GPCR trafficking, flow cytometry | beta-arrestin 1 C-terminal peptide binding to AP2 beta2-adaptin appendage (human) | FITC-arrestin peptide / GST-AP2 beads; AP2 beta2 appendage carries R879A mutation | inhibition, % at 10 µM | actives 0.31% (n = 340,000);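 active = inhibition above a set limit, near 3 SD of compounds lacking own fluorescence, cut at about 54% in these data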;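 also: plate controls were DMSO wells for no effect and 5 µM unlabelled arrestin peptide for full effect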
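system = GST-tagged AP2 beta2-adaptin appendage (R879A) on 4 µm glutathione beads | reagent = FITC-labelled arrestin peptide probe, 50 nM final | schedule = compound with beads 12 min RT, then probe 1 h RT | signal = HyperCyt-sampled flow cytometry, FL1 channel, ex 488/em 535 nm | read-out = percent response from loss of bead-bound FITC fluorescence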
* hit, by the source's call; x = not tested or not shown.

SMILES | ABHD5 PLIN5 PPI | B2AR ag | MBD2 DNA inh | UHRF1 binding | Rin1 Abl inh | Arr AP2 block
C[C@@H]1CN([C@@H](C)CO)C(=O)CCCn2nncc2CO[C@@H]1CN(C)C(=O)Nc1ccccc1C(F)(F)F | 13 | x | -1 | 22* | 0 | x
CCCCNc1ccc(C(CC(N)=O)NC(=O)Cc2cccc3ccccc23)cc1[N+](=O)[O-] (centres undefined) | -3 | -3 | 0 | -2 | 5 | -8
C#CCOCCOCCOCCNc1nc(N2CCN(C(=O)CCCCCCCCCCNC(=O)[C@H](CO)n3cc(CCCSC)nn3)CC2)nc(N2CCN(C(=O)CCCCCCCCCCNC(=O)[C@H](CCCN=C(N)N)n3cc(C[C@@H](C)CC)nn3)CC2)n1 | 70* | 89* | x | x | 10 | -30
C[N+]1=C2N[C@@H](c3ccccc3)CC(=O)N2/C(=C\c2ccccc2)[C@@H]1Cc1ccccc1 | x | x | 3 | 12 | x | x
O=C(C=P(c1ccccc1)(c1ccccc1)c1ccccc1)c1ccccc1-c1ccccc1C(=O)C=P(c1ccccc1)(c1ccccc1)c1ccccc1 | 26* | 104* | -8 | 1 | 4 | 14
COc1ccccc1Cc1c(C(C)(C)C)nc2ccc(C)cn12 | 1 | x | 2 | 23* | 6 | x
O=c1c2ccccc2n(Cc2ccccc2)n1[C@@H](Cc1ccccc1)Cn1cc(-c2ccc(-c3ccccc3)cc2)nn1 | x | x | -2 | 1 | x | x
CCOc1ccc(/C=C2\SC(N3CCc4ccccc4C3)=NC2=O)cc1 | -1 | 68* | 1 | 1 | -4 | 13
COc1ccc(-c2nnc(SC)nc2-c2ccc(OC)c([N+](=O)[O-])c2)cc1[N+](=O)[O-] | 12 | -15 | 9 | 24* | -3 | -2
O=C(Nc1ccccc1N1CCCC1)c1ccc(Br)o1 | 0 | -13 | -6 | -4 | -3 | 29
Cc1cc(C)c(C(=O)/C=C/c2ccc(C(C)C)cc2)c(=O)[nH]1 | 37* | 6 | 1 | -4 | -3 | 7
O=C1C(=C(O)c2ccccc2)C(=O)c2ccccc21 | -29 | 13 | -4 | -6 | 13* | 8
Cc1ccn2c(Cc3ccccc3)c(-c3ccc(Br)cc3)nc2c1 | -1 | x | 9 | 20 | 0 | x
COc1ccc(CN2CCC(C(=O)Nc3ccc(Oc4cccnc4)cc3)CC2)cc1 | 0 | -11 | 0 | 1 | 8.2* | -8
COc1ccc(C(=O)N(C)[C@H]2C[C@H]3c4[nH]c5cccc(-c6ccccc6)c5c4CCN3C[C@H]2[C@H](C)O)cc1 | x | x | -3 | -1 | x | x
O=C(NN1C(=O)/C(=C\c2cccnc2)SC1=S)c1ccco1 | -5 | -4 | 10 | 47* | 0 | -2
O=C(Nc1nc(-c2ccco2)c(-c2ccco2)s1)c1c(F)cccc1Cl | 33* | -3 | 1 | 15 | 5 | -4
CC(C)Cc1cc(CN2CCCC(CO)(Cc3cccc(Cl)c3)C2)[nH]n1 (centres undefined) | 3 | 21 | 5 | -2 | 0 | -18
CCOC(=O)N1C(=O)C[C@](Sc2ccc(OC)cc2)(C(=O)N(C)C)[C@H]1c1ccc(OC)cc1 | x | x | 3 | 1 | x | x
CCOc1cc(/C=C2/C(=O)N(c3ccccc3)N=C2C)ccc1OC(=O)c1cccs1 | -38 | 24 | x | x | 12* | 31
COC(=O)C[C@H]1CC[C@H]2[C@H](COc3ccc(NC(=O)C4CCOCC4)cc3C(=O)N2C)O1 | x | x | 7 | 4 | x | x
O=C(CSc1nnc(-c2ccccc2)n1-c1ccccc1)Nc1cccc2ccccc12 | x | x | -4 | 0 | x | x
O=C(Nc1ccccc1)c1ccc[n+](Cc2ccc([N+](=O)[O-])cc2)c1 | 2 | -10 | -1 | 69* | 3 | 30
Cc1csc2ncc(C(=O)Nc3cccc(C(F)(F)F)c3)c(=O)n12 | 1 | -18 | 0 | 2 | -4 | -3
Nc1ccc2c(c1)C1(CCC2)NC(=O)NC1=O (centres undefined) | -5 | x | 9 | 21* | 2 | x
SMILES | ABHD5 PLIN5 PPI | B2AR ag | MBD2 DNA inh | UHRF1 binding | Rin1 Abl inh | Arr AP2 block
Cc1[nH]c2ccccc2c1SCC(=O)N1CCOCC1 | -2 | 3 | 2 | 0 | 4 | 23
COC(=O)c1c(C(=O)OC)c(-c2ccc(C)cc2)n2c1CS(=O)(=O)C2 | -3 | 4 | -1 | 1 | 2 | 5
Cc1ccc(-c2cc(C(=O)NN=Cc3cccc(OCc4ccccc4)c3)[nH]n2)cc1C | x | x | -3 | -1 | x | x
O=C(Nc1ccc(-c2nc3ccccc3c(=O)o2)cc1)c1ccco1 | 5 | -4 | 7 | 21* | -3 | 29
CC1=CC(c2ccccc2)n2nnnc2N1 (centres undefined) | 2 | -11 | 1 | 35* | 1 | 38
C#CCN1CC(N(C)CCOC(=O)c2cccs2)CS1(=O)=O (centres undefined) | x | x | 0 | -1 | x | x
CCn1nc(C)c(NC(=O)c2ccc(Cl)cc2)c1C | 2 | 4 | 13 | 27* | 0 | 34
CCCC#Cc1cnc2c(c1)C(=O)N([C@H](C)CO)C[C@H](C)[C@@H](CN(C)C(=O)CCN1CCCCC1)O2 | 6 | x | 12 | 24* | 0 | x
COC(=O)c1ccc2nc(-c3ccc(OC)c(OC)c3)c(Cc3ccccc3OC)n2c1 | 2 | x | 8 | 23* | 3 | x
CCCCNC(=O)C1=C(N)C(C(=O)Nc2ccc(C)c(S(=O)(=O)N3CCCCC3)c2)SC1=Nc1ccc(C)cc1C (centres undefined) | 24* | 5 | -7 | -1 | -3 | 3
CCCCOc1ccc(Br)cc1/C(C)=N/NC1=NCCN1 | 13 | 48* | 0 | -2 | -1 | 0
COC(=O)c1ccc(Cn2cnc3cnccc32)cc1 | 10 | 1 | 0 | 25* | 4 | 17
O=Nc1c(-c2c(O)[nH]c3cc(Br)ccc23)[nH]c2ccccc12 | 3 | 43* | -5 | -5 | 0 | 9
COC(=O)c1ccc2nc(-c3ccc(F)cc3)c(Cc3ccccc3)n2c1 | 1 | x | 2 | 23* | 4 | x
O=C(NCc1cccnc1)c1cccs1 | -6 | -3 | 8 | 22* | 0 | 23
COCCCNC(=O)C[C@H]1C[C@@]2(C(=O)OC)C(=C[C@H](C(C)C)O[C@@H]2C2CC2)N(Cc2ccc(Cl)cc2Cl)C1=O | x | x | -1 | 5 | x | x
COC1(OC)C=CC(=O)C=C1NC(=O)c1ccccc1OC(C)=O | 23* | 6 | 5 | 4 | 1 | 11
O=C(c1cc(-c2ccco2)nn1-c1cccc(Cl)c1)N1CCCCC1 | 48* | 4 | -1 | 8 | -1 | 14
O=C1c2cccnc2-c2ncccc21 | -1 | -3 | 2 | -1 | -8 | 0
